From ChEMBL document CHEMBL1157589, “Antifungal 3,5-disubstituted furanones: From 5-acyloxymethyl to 5-alkylidene derivatives” (Bioorg Med Chem, 2010)
≈ marks a conversion by molar mass, not a printed value.

Each molecule was assayed on Candida albicans (assay: Antifungal activity against Candida albicans ATCC 44859 after 48 hrs by microdilution method). Settings: ATCC 44859, 48 h; call rule not given here.
Format: functional
In short: (§1)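 Yeasts held on Sabouraud dextrose agar. MIC by NCCLS M27-A broth microdilution in RPMI 1640 with L-glutamine, buffered with 0.165 M MOPS to pH 7.0. Compounds in DMSO (≤2% final), twofold dilutions 500–0.48. Final inoculum 5 × 10³ ± 0.2 cfu mL⁻¹. Incubated at 35 °C; absorbance at 540 nm read at 24 and 48 h. MIC is 80% growth inhibition versus control; run twice in duplicate.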

Row | MIC80 [µM] | SMILES
1 | 7.81 (≈ 2.2 µg/mL) | O=C1O/C(=C\CO)C=C1c1ccc(Br)cc1

The molecules below were run on Candida albicans (assay: Antifungal activity against Candida albicans ATCC 90028 after 24 hrs by microdilution method). Settings: ATCC 90028, 24 h.
Format: functional
In short: as §1

Row | MIC80 [µM] | SMILES
2 | 7.81 (≈ 2.2 µg/mL) | O=C1O/C(=C\CO)C=C1c1ccc(Br)cc1

What follows are molecules tested on Candida albicans (assay: Antifungal activity against Candida albicans ATCC 90028 after 48 hrs by microdilution method). Settings: ATCC 90028, 48 h.
Format: functional
In short: as §1

Row | MIC80 [µM] | SMILES
3 | 15.6 (≈ 4.39 µg/mL) | O=C1O/C(=C\CO)C=C1c1ccc(Br)cc1

Each molecule was assayed on Candida parapsilosis (assay: Antifungal activity against Candida parapsilosis ATCC 22019 after 24 hrs by microdilution method). Settings: Lodderomyces parapsilosis, ATCC 22019, 24 h.
Format: functional
In short: as §1

Row | MIC80 [µM] | SMILES
4 | 31.2 (≈ 8.78 µg/mL) | O=C1O/C(=C\CO)C=C1c1ccc(Br)cc1

What follows are molecules tested on Candida parapsilosis (assay: Antifungal activity against Candida parapsilosis ATCC 22019 after 48 hrs by microdilution method). Settings: Lodderomyces parapsilosis, ATCC 22019, 48 h.
Format: functional
In short: as §1

Row | MIC80 [µM] | SMILES
5 | 62.5 (≈ 17.6 µg/mL) | O=C1O/C(=C\CO)C=C1c1ccc(Br)cc1

The molecules below were run on Pichia kudriavzevii (assay: Antifungal activity against Candida krusei ATCC 6258 after 24 hrs by microdilution method). Settings: ATCC 6258, 24 h.
Format: functional
In short: as §1

Row | MIC80 [µM] | SMILES
6 | 15.6 (≈ 4.39 µg/mL) | O=C1O/C(=C\CO)C=C1c1ccc(Br)cc1

Each molecule was assayed on Pichia kudriavzevii (assay: Antifungal activity against Candida krusei ATCC 6258 after 48 hrs by microdilution method). Settings: ATCC 6258, 48 h.
Format: functional
In short: as §1

Row | MIC80 [µM] | SMILES
7 | 31.2 (≈ 8.78 µg/mL) | O=C1O/C(=C\CO)C=C1c1ccc(Br)cc1

The molecules below were run on Pichia kudriavzevii (assay: Antifungal activity against Candida krusei E28 after 24 hrs by microdilution method). Settings: E28, 24 h.
Format: functional
In short: as §1

Row | MIC80 [µM] | SMILES
8 | 31.2 (≈ 8.78 µg/mL) | O=C1O/C(=C\CO)C=C1c1ccc(Br)cc1

The molecules below were run on Pichia kudriavzevii (assay: Antifungal activity against Candida krusei E28 after 48 hrs by microdilution method). Settings: E28, 48 h.
Format: functional
In short: as §1

Row | MIC80 [µM] | SMILES
9 | 62.5 (≈ 17.6 µg/mL) | O=C1O/C(=C\CO)C=C1c1ccc(Br)cc1

Each molecule was assayed on Candida tropicalis (assay: Antifungal activity against Candida tropicalis 156 after 24 hrs by microdilution method). Settings: Candida tropicalis, 156, 24 h.
Format: functional
In short: as §1

Row | MIC80 [µM] | SMILES
10 | 15.6 (≈ 4.39 µg/mL) | O=C1O/C(=C\CO)C=C1c1ccc(Br)cc1

What follows are molecules tested on Candida tropicalis (assay: Antifungal activity against Candida tropicalis 156 after 48 hrs by microdilution method). Settings: Candida tropicalis, 156, 48 h.
Format: functional
In short: as §1

Row | MIC80 [µM] | SMILES
11 | 31.2 (≈ 8.78 µg/mL) | O=C1O/C(=C\CO)C=C1c1ccc(Br)cc1

These molecules were tested on Nakaseomyces glabratus (assay: Antifungal activity against Candida glabrata 20/I after 24 hrs by microdilution method). Settings: not given.
Format: functional
In short: as §1

Row | MIC80 [µM] | SMILES
12 | 15.6 (≈ 4.39 µg/mL) | O=C1O/C(=C\CO)C=C1c1ccc(Br)cc1

What follows are molecules tested on Nakaseomyces glabratus (assay: Antifungal activity against Candida glabrata 20/I after 48 hrs by microdilution method). Settings: not given.
Format: functional
In short: as §1

Row | MIC80 [µM] | SMILES
13 | 62.5 (≈ 17.6 µg/mL) | O=C1O/C(=C\CO)C=C1c1ccc(Br)cc1

What follows are molecules tested on Clavispora lusitaniae (assay: Antifungal activity against Candida lusitaniae 2446/I after 24 hrs by microdilution method). Settings: not given.
Format: functional
In short: as §1

Row | MIC80 [µM] | SMILES
14 | 7.81 (≈ 2.2 µg/mL) | O=C1O/C(=C\CO)C=C1c1ccc(Br)cc1

These molecules were tested on Clavispora lusitaniae (assay: Antifungal activity against Candida lusitaniae 2446/I after 48 hrs by microdilution method). Settings: not given.
Format: functional
In short: as §1

Row | MIC80 [µM] | SMILES
15 | 15.6 (≈ 4.39 µg/mL) | O=C1O/C(=C\CO)C=C1c1ccc(Br)cc1

What follows are molecules tested on Trichosporon beigelii (assay: Antifungal activity against Trichosporon beigelii 1188 after 24 hrs by microdilution method). Settings: Trichosporon beigelii, 1188, 24 h.
Format: functional
In short: as §1

Row | MIC80 [µM] | SMILES
16 | 31.2 (≈ 8.78 µg/mL) | O=C1O/C(=C\CO)C=C1c1ccc(Br)cc1

The molecules below were run on Trichosporon beigelii (assay: Antifungal activity against Trichosporon beigelii 1188 after 48 hrs by microdilution method). Settings: Trichosporon beigelii, 1188, 48 h.
Format: functional
In short: as §1

Row | MIC80 [µM] | SMILES
17 | 62.5 (≈ 17.6 µg/mL) | O=C1O/C(=C\CO)C=C1c1ccc(Br)cc1

These molecules were tested on Aspergillus fumigatus (assay: Antifungal activity against Aspergillus fumigatus 231 after 24 hrs by microdilution method). Settings: Aspergillus fumigatus, 231, 24 h.
Format: functional
In short: (§2)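 Filamentous strains held on Sabouraud dextrose agar. NCCLS M27-A broth microdilution in RPMI 1640 with L-glutamine and 0.165 M MOPS, pH 7.0. DMSO diluent ≤2% final; twofold dilutions 500–0.48. Inoculum 5 × 10³ ± 0.2 cfu mL⁻¹ final.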

Row | MIC80 [µM] | SMILES
18 | 7.81 (≈ 2.2 µg/mL) | O=C1O/C(=C\CO)C=C1c1ccc(Br)cc1

These molecules were tested on Aspergillus fumigatus (assay: Antifungal activity against Aspergillus fumigatus 231 after 48 hrs by microdilution method). Settings: Aspergillus fumigatus, 231, 48 h.
Format: functional
In short: as §2

Row | MIC80 [µM] | SMILES
19 | 15.6 (≈ 4.39 µg/mL) | O=C1O/C(=C\CO)C=C1c1ccc(Br)cc1

What follows are molecules tested on Lichtheimia corymbifera (assay: Antifungal activity against Absidia corymbifera 272 after 24 hrs by microdilution method). Settings: Lichtheimia corymbifera, 272, 24 h.
Format: functional
In short: as §2

Row | MIC80 [µM] | SMILES
20 | 15.6 (≈ 4.39 µg/mL) | O=C1O/C(=C\CO)C=C1c1ccc(Br)cc1

Each molecule was assayed on Lichtheimia corymbifera (assay: Antifungal activity against Absidia corymbifera 272 after 48 hrs by microdilution method). Settings: Lichtheimia corymbifera, 272, 48 h.
Format: functional
In short: as §2

Row | MIC80 [µM] | SMILES
21 | 15.6 (≈ 4.39 µg/mL) | O=C1O/C(=C\CO)C=C1c1ccc(Br)cc1

The molecules below were run on Trichophyton mentagrophytes (assay: Antifungal activity against Trichophyton mentagrophytes 445 after 72 hrs by microdilution method). Settings: Trichophyton mentagrophytes, 445, 72 h.
Format: functional
In short: (§3)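 Dermatophyte held on Sabouraud dextrose agar. M27-A microdilution in MOPS-buffered (0.165 M, pH 7.0) RPMI 1640 with L-glutamine. DMSO ≤2% final; twofold dilutions 500–0.48. Inoculum 5 × 10³ ± 0.2 cfu mL⁻¹ final. Incubated at 35 °C; MIC read visually at 72 and 120 h as 80% inhibition of control growth; determined twice in duplicate.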

Row | MIC80 [µM] | SMILES
22 | 7.81 (≈ 2.2 µg/mL) | O=C1O/C(=C\CO)C=C1c1ccc(Br)cc1

Each molecule was assayed on Trichophyton mentagrophytes (assay: Antifungal activity against Trichophyton mentagrophytes 445 after 120 hrs by microdilution method). Settings: Trichophyton mentagrophytes, 445, 120 h.
Format: functional
In short: as §3

Row | MIC80 [µM] | SMILES
23 | 7.81 (≈ 2.2 µg/mL) | O=C1O/C(=C\CO)C=C1c1ccc(Br)cc1

What follows are molecules tested on L1210 (assay: Cytostatic activity against mouse L1210 cells after 72 hrs by XTT assay). Settings: Mus musculus, L1210, 72 h; read-out: IC50.
Format: functional, cell-based
In short: (§4)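 Leukemia cells (L1210 ATCC CCL 219, CCRF-CEM ATCC CCL 119, HL-60 ATCC CCL 240) grown in 24-well plates in RPMI 1640 with fetal calf serum. Growth assessed 72 h after drug addition. Viability measured by XTT spectrophotometric assay; potency given as IC50.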

Row | IC50 [µM] | SMILES
24 | 7.71 | O=C1O/C(=C\CO)C=C1c1ccc(Br)cc1

These molecules were tested on HL-60 (assay: Cytostatic activity against human HL60 cells after 72 hrs by XTT assay). Settings: hl-60.
Format: functional, cell-based
In short: as §4

Row | IC50 | SMILES
25 | Not Active | O=C1O/C(=C\CO)C=C1c1ccc(Br)cc1

Each molecule was assayed on CCRF-CEM (assay: Cytostatic activity against human CCRF-CEM cells after 72 hrs by XTT assay). Settings: Homo sapiens, CCRF-CEM, 72 h; read-out: IC50.
Format: functional, cell-based
In short: as §4

Row | IC50 [µM] | SMILES
26 | 2.07 | O=C1O/C(=C\CO)C=C1c1ccc(Br)cc1

What follows are molecules tested on Candida albicans (assay: Antifungal activity against Candida albicans ATCC 44859 after 24 hrs by microdilution method). Settings: ATCC 44859, 24 h.
Format: functional
In short: as §1

Row | MIC80 [µM] | SMILES
27 | 1.95 (≈ 0.548 µg/mL) | O=C1O/C(=C\CO)C=C1c1ccc(Br)cc1

What follows are molecules tested on HeLa S3 (assay: Cytostatic activity against human HeLaS3 cells after 48 hrs by XTT assay). Settings: Homo sapiens, HeLa S3, 48 h; read-out: IC50.

Row | IC50 [µM] | SMILES
28 | 3.06 | O=C1O/C(=C\CO)C=C1c1ccc(Br)cc1
